Data on ten compounds can be found in ChEMBL document CHEMBL4130571, “(+)- and (-)-Ecarlottones, Uncommon Chalconoids from Fissistigma latifolium with Pro-Apoptotic Activity” (J Nat Prod, 2017).

pKi: −log10 of the molar value. Activity calls are given as the source filed them. No cut-off for these calls is given here.

Bcl-xL/BAK, sequence (Q07817 whole entry): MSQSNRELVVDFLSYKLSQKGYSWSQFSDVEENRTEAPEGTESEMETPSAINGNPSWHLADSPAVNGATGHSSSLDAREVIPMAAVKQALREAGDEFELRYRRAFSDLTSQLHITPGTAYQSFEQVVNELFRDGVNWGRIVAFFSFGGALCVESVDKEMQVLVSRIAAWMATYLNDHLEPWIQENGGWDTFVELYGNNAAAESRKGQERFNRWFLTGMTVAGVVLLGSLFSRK
Bcl-xL/BAK, sequence (Q16611 whole entry, further chain): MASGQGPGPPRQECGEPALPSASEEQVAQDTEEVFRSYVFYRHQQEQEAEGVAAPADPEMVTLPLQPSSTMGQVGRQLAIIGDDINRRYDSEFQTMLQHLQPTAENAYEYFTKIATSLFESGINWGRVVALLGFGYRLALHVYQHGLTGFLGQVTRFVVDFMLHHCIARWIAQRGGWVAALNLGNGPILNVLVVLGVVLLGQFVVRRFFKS

The subject of one assay is HUVEC (Homo sapiens). Kind of assay: Cytotoxicity against HUVEC cells up to 10 uM.
In the case of `COC1=C(O)C(=O)/C(=C(\O)C2CC=C(CCC=C(C)C)CC2c2ccccc2)C(=O)C1=O` (racemic), the result was inactive.

For the compound `COC1=C(O)C(=O)/C(=C(\O)[C@@H]2CC=C(CCC=C(C)C)C[C@H]2c2ccccc2)C(=O)C1=O`, the outcome was inactive.

Regarding `COC1=C(OC)C(=O)C2=C(O[C@@H](c3ccccc3)CC2=O)C1=O`, the outcome was inactive.

For the compound `CC(C)=CCCC1=CCC(C(=O)O)C(c2ccccc2)C1` (racemic), the result was inactive.

In the case of `CC(=O)C1CC(CCC=C(C)C)=CCC1c1ccccc1` (racemic), the outcome was inactive.

On to `CC(=O)C1CC=C(CCC=C(C)C)CC1c1ccccc1` (racemic), for which the result was inactive.

As to `COc1c(O)c2c(c(O)c1OC)C(=O)C[C@H](c1ccccc1)O2`, the outcome was inactive.

Take `COC1=C(O)C(=O)/C(=C(\O)[C@H]2CC=C(CCC=C(C)C)C[C@@H]2c2ccccc2)C(=O)C1=O`: the outcome was inactive.

In the case of `COc1cc(/C=C/c2ccccc2)oc(=O)c1` [DESMETHOXYYANGONIN], the outcome was inactive.

In a further assay the target is Induced myeloid leukemia cell differentiation protein Mcl-1/BH3-interacting domain death agonist (Homo sapiens, UniProt Q07820). The assay can be described thus: Inhibition of His-tagged MCL1 (unknown origin)/5-carboxyfluorescein-labeled Bid (unknown origin) protein protein interaction after 1 hr by fluorescence polarization assay. An outline of the steps: (§1)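 Competition FP assay displacing a fluorescent-tagged BH3-domain probe (Bak peptide for Bcl-xL, Bid peptide for Mcl-1). Run in triplicate, with reference BH3-mimetic positive controls.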
Induced myeloid leukemia cell differentiation protein Mcl-1/BH3-interacting domain death agonist, sequence (Q07820 whole entry, the tested form may be a part): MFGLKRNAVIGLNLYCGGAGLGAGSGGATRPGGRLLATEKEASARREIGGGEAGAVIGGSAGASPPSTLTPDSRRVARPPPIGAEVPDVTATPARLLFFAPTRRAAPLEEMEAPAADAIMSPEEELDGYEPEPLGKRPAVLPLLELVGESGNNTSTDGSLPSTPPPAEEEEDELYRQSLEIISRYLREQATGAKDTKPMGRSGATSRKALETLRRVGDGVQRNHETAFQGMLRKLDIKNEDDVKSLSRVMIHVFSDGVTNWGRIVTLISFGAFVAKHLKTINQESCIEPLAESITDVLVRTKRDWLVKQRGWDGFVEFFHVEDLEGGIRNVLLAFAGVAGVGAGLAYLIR
Induced myeloid leukemia cell differentiation protein Mcl-1/BH3-interacting domain death agonist, sequence (P55957 whole entry, further chain, the tested form may be a part): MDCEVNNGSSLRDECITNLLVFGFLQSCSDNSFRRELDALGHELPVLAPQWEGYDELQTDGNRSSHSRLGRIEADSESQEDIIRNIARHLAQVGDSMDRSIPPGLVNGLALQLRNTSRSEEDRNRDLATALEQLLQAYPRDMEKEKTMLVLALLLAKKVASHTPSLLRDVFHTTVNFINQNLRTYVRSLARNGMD
For orientation: Fluorescence polarisation rises when a labelled molecule tumbles more slowly, as on binding a larger partner.
Turning to `COC1=C(O)C(=O)/C(=C(\O)C2CC=C(CCC=C(C)C)CC2c2ccccc2)C(=O)C1=O` (racemic), the pKi – broadly, −log10 of the Ki, conventionally taken in molar units – is 5.51.

Compound `COC1=C(O)C(=O)/C(=C(\O)[C@@H]2CC=C(CCC=C(C)C)C[C@H]2c2ccccc2)C(=O)C1=O` gave a pKi of 5.62.

With `COC1=C(OC)C(=O)C2=C(O[C@@H](c3ccccc3)CC2=O)C1=O`, the pKi was < 4.48.

In the case of `CC(C)=CCCC1=CCC(C(=O)O)C(c2ccccc2)C1` (racemic), the negative logarithm of the Ki (pKi) was < 4.48.

For the compound `CC(=O)C1CC(CCC=C(C)C)=CCC1c1ccccc1` (racemic), the pKi is < 4.48.

As for `CC(=O)C1CC=C(CCC=C(C)C)CC1c1ccccc1` (racemic), the pKi is < 4.48.

As for `COc1c(O)c2c(c(O)c1OC)C(=O)C[C@H](c1ccccc1)O2`, the negative logarithm of the Ki (pKi) was < 4.48.

As for `COC1=C(O)C(=O)/C(=C(\O)[C@H]2CC=C(CCC=C(C)C)C[C@@H]2c2ccccc2)C(=O)C1=O`, the pKi was 5.13.

As to `COc1cc(/C=C/c2ccccc2)oc(=O)c1` [DESMETHOXYYANGONIN], the pKi is < 4.48.

A further assay relates to KB. The assay can be described thus: Cytotoxicity against human KB cells up to 10 uM. The class given is functional, cell-based.
In the case of `COC1=C(O)C(=O)/C(=C(\O)C2CC=C(CCC=C(C)C)CC2c2ccccc2)C(=O)C1=O` (racemic), the result was inactive.

For `COC1=C(O)C(=O)/C(=C(\O)[C@@H]2CC=C(CCC=C(C)C)C[C@H]2c2ccccc2)C(=O)C1=O`, the outcome was inactive.

As for `COC1=C(OC)C(=O)C2=C(O[C@@H](c3ccccc3)CC2=O)C1=O`, the result was inactive.

Take `CC(C)=CCCC1=CCC(C(=O)O)C(c2ccccc2)C1` (racemic): the result was inactive.

`CC(=O)C1CC(CCC=C(C)C)=CCC1c1ccccc1` (racemic): the outcome was inactive.

With `CC(=O)C1CC=C(CCC=C(C)C)CC1c1ccccc1` (racemic), the outcome was inactive.

Consider `COc1c(O)c2c(c(O)c1OC)C(=O)C[C@H](c1ccccc1)O2`, for which the result was inactive.

With `COC1=C(O)C(=O)/C(=C(\O)[C@H]2CC=C(CCC=C(C)C)C[C@@H]2c2ccccc2)C(=O)C1=O`, the outcome was inactive.

With `COc1cc(/C=C/c2ccccc2)oc(=O)c1` [DESMETHOXYYANGONIN], the result was inactive.

The next assay has as its target Bcl-xL/BAK (Homo sapiens, UniProt Q07817). Kind of assay: Inhibition of His-tagged Bcl-xL (unknown origin)/5-carboxyfluorescein-labeled Bak (unknown origin) protein protein interaction after 1 hr by fluorescence polarization assay. An outline of the steps: as §1
Compound `COC1=C(O)C(=O)/C(=C(\O)C2CC=C(CCC=C(C)C)CC2c2ccccc2)C(=O)C1=O` (racemic) showed a pKi of 4.76.

The compound `COC1=C(O)C(=O)/C(=C(\O)[C@@H]2CC=C(CCC=C(C)C)C[C@H]2c2ccccc2)C(=O)C1=O` gave a pKi of 5.32.

For `COC1=C(OC)C(=O)C2=C(O[C@@H](c3ccccc3)CC2=O)C1=O`, the pKi is < 4.64.

`CC(C)=CCCC1=CCC(C(=O)O)C(c2ccccc2)C1` (racemic): the pKi is < 4.64.

In the case of `CC(=O)C1CC(CCC=C(C)C)=CCC1c1ccccc1` (racemic), the pKi is < 4.64.

`CC(=O)C1CC=C(CCC=C(C)C)CC1c1ccccc1` (racemic): the pKi was < 4.64.

Turning to `CC(C)=CCC[C@H](C)[C@@H]1C=C[C@]2(C(=O)O)[C@@H](CC(C)=C[C@H]2/C=C(\C)C2CCC(C(=O)O)CC2)C1` (some centres not stated), the pKi was 5.59.

For `COc1c(O)c2c(c(O)c1OC)C(=O)C[C@H](c1ccccc1)O2`, the pKi is < 4.64.

On to `COC1=C(O)C(=O)/C(=C(\O)[C@H]2CC=C(CCC=C(C)C)C[C@@H]2c2ccccc2)C(=O)C1=O`, for which the pKi was < 4.64.

For the compound `COc1cc(/C=C/c2ccccc2)oc(=O)c1` [DESMETHOXYYANGONIN], the negative-log Ki (pKi) is < 4.64.
